Experimental data published in publication PMC3228909 (Journal of medicinal chemistry, 2011).
Values joined by “and” are separate entries in the source; they are usually repeats but may differ in a detail not shown here. Identical values can stand only once. Like-named read-outs stand apart in the source and are kept apart here.

Tests used:
[1] = target: Aβ plaques in postmortem AD brain homogenates (Homo sapiens, UniProt P05067); assay type: binding
[2] = target: Aβ plaques in postmortem human brain sections (Homo sapiens, UniProt P05067); assay: In vitro autoradiography of postmortem human brain sections; assay type: binding
Sequence of Aβ plaques in postmortem human brain sections (P05067 672-711 limits assumed): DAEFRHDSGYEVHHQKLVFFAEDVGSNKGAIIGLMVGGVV
Method in brief: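 Frozen postmortem brains (confirmed CAA, AD, control) cut at 20 µm. Sections incubated 1 h with the 18F-labelled test compound in 40% ethanol. Washes: saturated Li2CO3 in 40% ethanol (2 min, twice), then 40% ethanol (2 min, once), then a 30 s water rinse. Dried sections exposed to film for 12–18 h; developed images digitized.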

[3] = normal mice, iv, cited from earlier work
[4] = target: Aβ plaques in CAA brain sections (Homo sapiens, UniProt P05067); assay: Thioflavin S fluorescent staining of neighboring CAA occipital brain sections
Sequence of Aβ plaques in CAA brain sections (P05067 672-711 limits assumed): as above
Method in brief: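 Brain sections fixed in 10% neutral buffered formalin for 1 hr. Autofluorescence quenched with 0.05% KMnO4, then bleached in 0.2% K2S2O5/0.2% oxalic acid. Stained 3–5 min with 0.025% thioflavin S in 40% ethanol, differentiated in 50% ethanol. Imaged by fluorescence microscopy with a CCD digital camera.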

Sequence of Aβ plaques in postmortem AD brain homogenates (P05067 672-711 limits assumed): as above

For CNc1ccc(/C=C/c2ccc(OCCOCCOCCOCCOCCOCC(COCCOCCOCCOCCOCCOc3ccc(/C=C/c4ccc(NC)cc4)cn3)OCCF)nc2)cc1 [Compound 8b], which Ki [1] is on record?
The Ki was 3.24 nM.

Which Ki [1] does the source give for CNc1ccc(/C=C/c2ccc(OCCOCCOCCOCCOCCOCCOCC(COCCOCCOCCOCCOCCOCCOc3ccc(/C=C/c4ccc(NC)cc4)cn3)OCCF)nc2)cc1 [Compound 8c] here?
Its Ki is 7.71 nM.

With CNc1ccc(/C=C/c2ccc(OCCOCCOCC[18F])nc2)cc1 [[^18F]5, [^18F]florbetapir f 18] as the molecule, how does the “Autoradiographic labeling of brain sections” value ([2]; AD brain sections) read?
The value was “labeled intensely”.

What about the “Autoradiographic labeling of brain sections” value ([2]; healthy control (HC) brain sections) of the same molecule?
Its value is “very low labeling”.

What about the “Biodistribution, Blood” value ([3]; 2 min post injection) of the same molecule?
The value was 3.14 ± 0.69 % dose/gram.

And the “Biodistribution, Bone” value ([3]; 2 min post injection)?
The value was 1.43 ± 0.09 % dose/gram.

And the “Biodistribution, Brain (brain uptake)” value ([3]; 2 min post injection)?
Its value is 7.8 % dose/gram and 7.77 ± 1.70 % dose/gram.

What about the “Biodistribution, Kidney” value ([3]; 2 min post injection) of the same molecule?
Its value is 10.9 ± 2.63 % dose/gram.

And the “Biodistribution, Liver” value ([3]; 2 min post injection)?
The value was 21.5 ± 1.07 % dose/gram.

And the “Biodistribution, Muscle” value ([3]; 2 min post injection)?
Its value is 1.06 ± 0.39 % dose/gram.

What about the “Biodistribution, Blood” value ([3]; 30 min post injection) of the same molecule?
Its value is 2.80 ± 0.44 % dose/gram.

What about the “Biodistribution, Bone” value ([3]; 30 min post injection) of the same molecule?
The value was 1.22 ± 0.17 % dose/gram.

And the “Biodistribution, Brain” value ([3]; 30 min post injection)?
Its value is 1.59 ± 0.22 % dose/gram.

And the “Biodistribution, Kidney” value ([3]; 30 min post injection)?
The value was 6.31 ± 0.58 % dose/gram.

What about the “Biodistribution, Liver” value ([3]; 30 min post injection) of the same molecule?
The value was 12.9 ± 0.72 % dose/gram.

And the “Biodistribution, Muscle” value ([3]; 30 min post injection)?
Its value is 1.78 ± 0.34 % dose/gram.

For thioflavin S, which “Fluorescent staining of brain sections compared with [18F]8a autoradiography” value [4] is on record?
Its value is “same labeling of the major blood vessels”.
